Assay outcomes (PubChem)
NSD2 inh – NSD2 (human) methyltransferase inhibition. inhibition, % at 12.5 µM. O96028. NSD2 peptide methylation, AlphaScreen, 120 min. hit rate 0.54% among 310,000
DYRK1A inh – blocks rat Dyrk1A kinase activity. inhibition, % at 12.5 µM. ADP-Glo luminescence, NFATc1 peptide. Q63470. hit rate 0.43% among 310,000;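 also: plate controls were vehicle with enzyme for no effect and no enzyme for full effect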
SR-BI HDL uptake – blocks mouse SR-BI lipid uptake from DiI-HDL; Q61009; ldlA[mSR-BI] CHO cells, DiI-HDL uptake fluorescence, 3 h; inhibition, % at 12.5 µM; hit rate 0.96% among 320,000;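 active = mean replicate inhibition of at least 70% and a set share of replicates each scoring 70 or more; inconclusive = meets just one of the two criteria; inactive = fails both criteria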;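 also: 0% = median of neutral control wells and 100% = median of positive control wells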
CDK5 inh – inhibitors of human CDK5/p35 kinase | Recombinant CDK5/p35, ADP-Glo luminescence, 60 min | inhibition, % at 10 µM | hit rate 0.01% among 330,000 | AID 488839;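 active = highest replicate inhibition of at least 50% and at least 75% of replicates reaching 50%; inconclusive = only one of the two criteria met; inactive = both criteria failed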;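 also: plate controls were DMSO neutral control for no effect and GW8510 at 10 µM for full effect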
Target sequence (Q00535 whole entry, looked up): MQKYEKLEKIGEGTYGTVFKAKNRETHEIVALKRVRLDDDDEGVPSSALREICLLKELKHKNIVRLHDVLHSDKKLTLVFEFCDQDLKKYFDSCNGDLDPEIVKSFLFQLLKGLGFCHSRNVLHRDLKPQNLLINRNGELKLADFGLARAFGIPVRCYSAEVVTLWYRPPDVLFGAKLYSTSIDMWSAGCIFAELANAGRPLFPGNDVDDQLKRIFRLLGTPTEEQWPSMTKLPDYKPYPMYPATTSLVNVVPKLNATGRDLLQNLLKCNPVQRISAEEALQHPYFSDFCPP
Target sequence (Q15078 whole entry, looked up): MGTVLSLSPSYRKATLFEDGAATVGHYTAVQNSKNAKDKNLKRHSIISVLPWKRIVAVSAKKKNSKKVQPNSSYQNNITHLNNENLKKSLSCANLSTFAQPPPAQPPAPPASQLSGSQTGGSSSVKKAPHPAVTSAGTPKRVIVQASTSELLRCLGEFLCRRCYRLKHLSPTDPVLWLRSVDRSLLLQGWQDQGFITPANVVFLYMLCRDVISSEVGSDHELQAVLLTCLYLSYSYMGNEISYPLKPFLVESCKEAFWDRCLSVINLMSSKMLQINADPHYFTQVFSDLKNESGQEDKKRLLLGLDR
SR-BI uptake up – SR-BI HDL lipid transfer activation; AID 504775; activation, % at 12.5 µM; hit rate 0.096% among 320,000; CHO ldlA[mSR-BI] cells, DiI-HDL uptake fluorescence, 3 h; 100 = double the neutral-control signal;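 active = mean replicate activation of at least 60% and every replicate at or above 60%; inconclusive = mean or all-replicate condition met, but not both; inactive = mean below 60% and not all replicates reaching 60%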;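 also: 0% = median plate neutral-control signal and 100% = twice that signal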
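Assay system: LDL receptor-deficient CHO ldlA cells overexpressing murine SR-BI / Medium: BSA-supplemented, HEPES-buffered Ham's F12, pH 7.4 / Probe or stimulus: DiI-labelled HDL at 10 µg/mL final / Timing: compound with DiI-HDL co-incubation, 3 h at 37 °C / Technique: bottom-read cell fluorescence after medium removal, ex 550/em 595 nm / Measure: HDL uptake via cellular fluorescence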
dFosB act – enhances mouse delta FosB homodimer DNA binding. P13346. purified delta FosB, TAMRA-CDK5 oligo fluorescence polarization; percent of positive-control signal above neutral wells. activation, % at 25 µM. hit rate 0.99% among 340,000;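 active = mean activation above about 17%, with every replicate also reaching it, limit read from the data, passing the limit was not always enough; inconclusive = only one of the two conditions met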
DiI quencher – DiI fluorescence quenching in cell-free counter-screen; shares compounds with SR-BI HDL uptake; cell-free DiI-HDL fluorescence quenching, 30 min; AC50, µM (top dose mostly 35 µM), for the others: top-dose activity change, negative = quenching; hit rate 20% among 470; AID 540326;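 active = quenching, a falling signal, with AC50 below a set limit tied to the top valid dose, actives reach about 32 µM in these data; inconclusive = no clear call, values can overlap the other calls; inactive = rising signal, and the rest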
An asterisk follows results filed as active; i = inactive; ? = inconclusive; . = no result given. The list is not random: actives were taken first. Their share in the collection is about 2.5%. Rule as the data show it, unless noted: active = inhibition above about 50%; inactive = the rest.

SMILES	NSD2 inh	DYRK1A inh	SR-BI HDL uptake	CDK5 inh	SR-BI uptake up	dFosB act	DiI quencher
COc1ccc(NC(=O)CCCNC(=O)Cn2cnc3sc(C)c(C)c3c2=O)cc1OC	0	-1	23	-2	-23	6	.
COc1cccc(CC(=O)N2CCN(C(=O)C(=O)c3ccc(OC)c(OC)c3)CC2)c1	-1	.	.	.	.	.	.
O=C(CN1CCOCC1)Nc1nc(-c2ccc3c(c2)CCN3S(=O)(=O)c2ccccc2)cs1	-4	-2	48	-1	-48	5	3%
Cc1sc(NC(=O)CN2CCOCC2)nc1-c1ccc2c(c1)CCN2S(=O)(=O)c1ccccc1	3	-5	?	0	-70	-10	-2%
CCOc1ccc(NC(=O)CN2CCN(CC(=O)Nc3cc(OC)cc(OC)c3)CC2)cc1	2	1	81*	-4	-81	-2	-1%
COc1ccc(/C=N/NC(=O)C(=O)Nc2ccccn2)cc1OC	0	7	3	0	-3	4	.
COC(=O)[C@]12C[C@H](CC(=O)N3CCSCC3)C(=O)N(Cc3ccccc3)C1=C[C@H](C1CCCC1)O[C@@H]2C	2	.	.	.	.	.	.
COc1ccc(-c2cc(C(F)(F)F)nc(SCCC(=O)N3CCN4CCCC4C3)n2)cc1 (centres undefined)	0	4	?	0	-73	-4	-3%
Cc1ccc(-c2nnc(N3CCC(C)CC3)c3ccccc23)cc1C	18	4	92*	-2	-92	-9	3%
CCC[C@H]1[C@@H](NCc2ccccc2)CC[C@@]23CCCN2C(=O)CCC[C@@H]13	-2	.	.	.	.	.	.
N#Cc1ccc(C(=O)N2CCC3CC2c2cc(-c4ccc(F)cc4)ccc23)cc1 (centres undefined)	.	13	36	-1	-36	-8	-3%
CCOc1ccccc1COC(=O)c1cccc(-n2cnnn2)c1	-3	0	72*	1	-72	-9	1%
CCOc1ccccc1/C=C/c1onc(C)c1S(=O)(=O)N1CCC(C(=O)NC(C)(C)C)CC1	0	.	84*	.	-84	-6	4%
O=C(Nc1ccccc1)c1ccc2c(c1)CCN2S(=O)(=O)c1ccccc1	-7	5	76*	1	-76	2	-1%
Cc1nn(Cc2ccccc2)c(C)c1NC(=O)c1cc2nc(-c3ccco3)cc(C(F)(F)F)n2n1	28	1	83*	1	-83	0	-7%
CCn1c(COc2c(C)cccc2C)nnc1SCC(=O)N1CCN(c2ccccc2)CC1	3	15	79*	1	-79	3	-3%
CS(=O)(=O)N1CCc2cc(C(=O)Nc3cccc([N+](=O)[O-])c3)ccc21	2	-1	68	0	-68	-2	-13%
Cc1cc2ccccn2c1C(=O)c1ccc(Cl)cc1	-10	-1	-1	1	1	2	.
COc1cc(OC)cc(C(=O)N[C@H](C(=O)Nc2nc(-c3ccc(F)c(F)c3)cs2)C(C)C)c1	1	-1	84*	2	-84	0	2%
O=S(=O)(c1ccc(SCc2cccc(Cl)c2)nc1)N1CCCC1	-6	-1	24	-4	-24	-9	.
COc1ccc(-c2nc(-c3ccccc3)c(-c3cc([N+](=O)[O-])ccc3C)[nH]2)cc1OC	0	-7	59	-1	-59	-4	.
CC(=O)Nc1cccc(NC(=O)c2ccc3c(c2)CCN3S(=O)(=O)c2ccccc2)c1	-1	9	?	0	-72	-14	0%
COc1cc2c(cc1OC)-c1cc(OCc3ccccc3Cl)nc(=O)n1CC2	0	-5	78*	2	-73	-9	-4%
Cc1ccccc1C(=O)NNC(=O)Cc1cccc2ccccc12	-1	-4	-8	6	8	-1	.
O=C1c2ccccc2C(=O)c2[nH]c(=O)[nH]c21	35	19	-5	8	5	-7	.
SMILES	NSD2 inh	DYRK1A inh	SR-BI HDL uptake	CDK5 inh	SR-BI uptake up	dFosB act	DiI quencher
Cc1ccc(C)c(NC(=O)C(CC(=O)O)C2CCCO2)c1 (centres undefined)	-1	.	77*	-1	-77	-5	-2%
CCCc1cc(C(=O)Cc2ccccn2)c(O)cc1O	1	-3	.	0	.	-3	.
CN(C(=O)c1cccc(NC(=O)Cc2ccc(NC(=O)C3CCN(C(=O)C4CCCC4)CC3)cc2)c1)C1CC1	.	.	41	-1	-41	-6	.
CCn1nc(C)cc1C(=O)NC1CC(C)(C)Cc2c1cnn2-c1cccc(F)c1 (centres undefined)	-3	-6	57	1	-57	-6	.
COc1ccc(NC(=O)c2ccc3c(c2)CCN3S(=O)(=O)c2ccccc2)cc1	-1	6	81*	1	-81	-8	-3%
Cc1ccc(C2NC(=O)c3[nH]nc(-c4ccccc4)c32)cc1 (centres undefined)	-1	.	.	.	.	.	.
COc1ccc(C(=O)CSc2nnc(CNC(=O)c3ccc(S(=O)(=O)N(C)C)cc3)o2)cc1	1	-2	78*	-1	-78	-11	0%
CCc1ccc(N(C(=O)CNC(=O)c2ccco2)C(C(=O)NCC2CCCO2)c2ccccc2)cc1 (centres undefined)	0	-1	4	1	-4	2	.
Cc1ccccc1C(=O)NC1CC2CCCC(C1)N2C(=O)Nc1ccccc1 (centres undefined)	-5	-6	-15	3	15	0	-3%
Cn1c(C(=O)N2CCC(C(=O)N3CCN(Cc4ccc5c(c4)OCO5)CC3)CC2)cc2sccc21	.	0	72*	-8	-72	-3	-3%
CCCN(C(=O)Cc1coc2cc(OC)ccc12)C1CCS(=O)(=O)C1 (centres undefined)	-16	2	-26	1	26	0	.
CCNC(=O)c1c(NC(=O)c2cc(-c3cc(C)cc(C)c3O)n[nH]2)sc2c1CCCC2	.	6	?	-1	-73	12	i
O=C(CN1CCN(CC(=O)Nc2ccc3c(c2)OC2(CCCCC2)O3)CC1)Nc1cccc(F)c1	0	.	68	0	-68	-9	-10%
COCCOC(=O)c1[nH]c2c(c1C)C(=O)CC(c1ccco1)C2 (centres undefined)	.	-3	?	1	-72	-20	-2%
Clc1ccc(-c2ccnc(Oc3ccc4ccccc4c3)n2)cc1	0	5	-13	0	13	-2	.
